Measurements published in ChEMBL document CHEMBL1955792, “Potent norovirus inhibitors based on the acyclic sulfamide scaffold” (Bioorg Med Chem, 2012).
The source made the active and inactive calls. The calls are words filed in the database; no cut-off is given here.

Columns and labels:
Norovirus [1] = assay: Inhibition of Norovirus 3C protease
Norovirus [2] = assay: Antiviral activity against Norovirus infected in HG23 cells assessed as inhibition of viral replication at 24 hrs by qRT-PCR analysis; assay type: functional; details: read-out: ED50 (the source's name)
Outline: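 Norwalk virus replicon-bearing HG23 cells were treated with compound, and NV genome levels were quantified by qRT-PCR at 24 h post-treatment. ED50 was derived from the reduction in genome levels. Values are the average of two independent experiments ± standard deviation.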

[3] = Cytotoxicity against human HG23 cells at 48 hrs; assay type: cell-based; details: for CC50: hg23, 48 h, 48 h, read-out: TD50 (the source's name); for CC50 at 48 h: HG23 cells, read-out: TD50
Outline: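 Norwalk virus replicon-harboring HG23 cells were treated with compound for 48 h, then assayed with a commercial cell cytotoxicity kit. The median toxic dose (TD50) was calculated from this read-out. Values are the average of two independent experiments ± standard deviation.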

[4] = Therapeutic index, ratio of TD50 for human HG23 cells to ED50 for Norovirus infected in HG23 cells; assay type: cell-based; details: for Ratio TD50/ED50: hg23; for selectivity ratio: HG23 cells, read-out: Ratio TD50/ED50
Outline: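 TD50 in HG23 replicon cells was measured with a cell cytotoxicity assay kit after 48 h of treatment. […] The index is TD50 divided by ED50.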

| Compound | inhibition (Norovirus [1]) | EC50 (Norovirus [2]; Norovirus, HG23, 24 h) [µM] | other results |
| --- | --- | --- | --- |
| O=C(CN(Cc1ccccc1)S(=O)(=O)NCc1cccc(Oc2ccccc2)c1)NCCN1CCOCC1 [listing 1 of 3 here] | inactive | – | – |
| O=C(CNS(=O)(=O)NCc1cccc(Oc2ccccc2)c1)NCCN1CCOCC1 [listing 1 of 3 here] | inactive | – | – |
| CSCCC(NS(=O)(=O)NCc1cccc(Oc2ccccc2)c1)C(=O)NCCN1CCOCC1 (racemic; 7d) | inactive | – | – |
| CN(CC(=O)NCCN1CCOCC1)S(=O)(=O)NCc1cccc(Oc2ccccc2)c1.Cl | – | – | EC50 (Norovirus [2]): 10.1 µM; CC50 [3]: 235 µM; Ratio TD50/ED50 [4]: 24 |
| CC(NS(=O)(=O)NCc1cccc(Oc2ccccc2)c1)C(=O)NCCN1CCOCC1 (racemic; 6b) [listing 1 of 2 here] | – | > 10 | – |
| O=C(CNS(=O)(=O)NCc1cccc(Oc2ccccc2)c1)N1CCN(Cc2ccccc2)CC1 [listing 1 of 2 here] | – | 5.5 | CC50 at 48 h [3]: 145 µM; selectivity ratio [4]: 26 |
| COC(=O)C1CCC(NC(=O)CNS(=O)(=O)NCc2cccc(Oc3ccccc3)c2)CC1 (configuration not stated) | inactive | > 10 | CC50 at 48 h [3]: 75 µM |
| O=S1(=O)NCCN1Cc1cccc(Oc2ccccc2)c1 | – | 4.1 | – |
| COC(=O)C1CCN(C(=O)CNS(=O)(=O)NCc2cccc(Oc3ccccc3)c2)CC1 | inactive | > 10 | – |
| CN(CC(=O)NCCN1CCOCC1)S(=O)(=O)NCc1cccc(Oc2ccccc2)c1 [listing 1 of 2 here] | inactive | – | – |
| CSCCC(NS(=O)(=O)NCc1cccc(Oc2ccccc2)c1)C(=O)NCCN1CCOCC1.Cl (racemic; 7d) | – | – | CC50 [3]: 230 µM; Ratio TD50/ED50 [4]: 54 |
| O=C(O)CCCCN1CCN(Cc2cccc(Oc3ccccc3)c2)S1(=O)=O | – | 6.1 | – |
| COC(=O)CNS(=O)(=O)NCc1cccc(Oc2ccccc2)c1 | inactive | > 10 | – |
| O=C(CNS(=O)(=O)NCc1cccc(Oc2ccccc2)c1)NCc1ccccc1 | inactive | 8.1 | CC50 at 48 h [3]: 47 µM |
| O=C(CN(Cc1ccccc1)S(=O)(=O)NCc1cccc(Oc2ccccc2)c1)NCCN1CCOCC1 [listing 2 of 3 here] | – | – | EC50 (Norovirus [2]): 3.9 µM; CC50 [3]: 55 µM |
| CSCCC(NS(=O)(=O)NCc1cccc(Oc2ccccc2)c1)C(=O)NCCN1CCOCC1 (racemic; 6d) [listing 1 of 2 here] | inactive | – | – |

| Compound | inhibition (Norovirus [1]) | EC50 (Norovirus [2]; Norovirus, HG23, 24 h) [µM] | other results |
| --- | --- | --- | --- |
| O=C(O)C1CCN(C(=O)CNS(=O)(=O)NCc2cccc(Oc3ccccc3)c2)CC1 | inactive | > 10 | – |
| CCOC(=O)N1CCN(C(=O)CNS(=O)(=O)NCc2cccc(Oc3ccccc3)c2)CC1 | inactive | 8.2 | CC50 at 48 h [3]: 130 µM |
| O=C(CNS(=O)(=O)NCc1cccc(Oc2ccccc2)c1)NCCN1CCOCC1 [listing 2 of 3 here] | – | 8.5 | CC50 at 48 h [3]: 165 µM |
| Cl.O=C(CNS(=O)(=O)NCc1cccc(Oc2ccccc2)c1)N1CCN(Cc2ccccc2)CC1 | – | – | EC50 (Norovirus [2]): 5.7 µM; CC50 [3]: 120 µM; Ratio TD50/ED50 [4]: 21 |
| CCCC(NS(=O)(=O)NCc1cccc(Oc2ccccc2)c1)C(=O)NCCN1CCOCC1 (racemic) | inactive | > 10 | – |
| O=S1(=O)N(CCN2CCOCC2)CCN1Cc1cccc(Oc2ccccc2)c1 | – | 4.2 | CC50 at 48 h [3]: 51 µM |
| CSCCC(NS(=O)(=O)NCc1cccc(Oc2ccccc2)c1)C(=O)NCCN1CCOCC1 (racemic; 6d) [listing 2 of 2 here] | – | 4.5 | CC50 at 48 h [3]: 124 µM; selectivity ratio [4]: > 27 |
| O=C(CNS(=O)(=O)NCc1cccc(Oc2ccccc2)c1)NCCN1CCOCC1 [listing 3 of 3 here] | – | – | EC50 (Norovirus [2]): 5.1 µM; CC50 [3]: 330 µM; selectivity ratio [4]: 65 |
| CN(CC(=O)NCCN1CCOCC1)S(=O)(=O)NCc1cccc(Oc2ccccc2)c1 [listing 2 of 2 here] | – | 5.2 | CC50 at 48 h [3]: 320 µM; Ratio TD50/ED50 [4]: 63 |
| O=C(CNS(=O)(=O)NCc1cccc(Oc2ccccc2)c1)NCCc1ccccc1 | inactive | > 10 | – |
| O=C(CNS(=O)(=O)NCc1cccc(Oc2ccccc2)c1)NCc1ccco1 | inactive | > 10 | – |
| CC(NS(=O)(=O)NCc1cccc(Oc2ccccc2)c1)C(=O)NCCN1CCOCC1 (racemic; 6b) [listing 2 of 2 here] | inactive | – | – |
| O=C(CN(Cc1ccccc1)S(=O)(=O)NCc1cccc(Oc2ccccc2)c1)NCCN1CCOCC1 [listing 3 of 3 here] | – | 3.8 | CC50 at 48 h [3]: 45 µM |
| O=C(CNS(=O)(=O)NCc1cccc(Oc2ccccc2)c1)N1CCN(Cc2ccccc2)CC1 [listing 2 of 2 here] | inactive | – | – |
| O=C(CNS(=O)(=O)NCc1cccc(Oc2ccccc2)c1)NC1CCC(C(=O)O)CC1 (configuration not stated) | inactive | > 10 | – |
| CC(NS(=O)(=O)NCc1cccc(Oc2ccccc2)c1)C(=O)NCCN1CCOCC1 (racemic; 7b) | inactive | – | – |
